In ChEMBL document CHEMBL3407441, “Design, synthesis and docking studies of novel thienopyrimidine derivatives bearing chromone moiety as mTOR/PI3Kα inhibitors” (Eur J Med Chem, 2015):

Assays:
[1] = biological target: T1, Serine/threonine-protein kinase mTOR (Homo sapiens, UniProt P42345); test: Inhibition of mTOR kinase (unknown origin) using ULight-4E-BP1 as substrate after 1 hr by TR-FRET assay
[2] = biological target: T2, Phosphatidylinositol 4,5-bisphosphate 3-kinase catalytic subunit alpha isoform (Homo sapiens, UniProt P42336); test: Inhibition of PI3K-alpha kinase (unknown origin) using ULight-4E-BP1 as substrate at 10 uM after 60 mins by luminescence assay; details: in the assay text read “L-alpha-phosphatidylinositol” for “ULight-4E-BP1”
T2 sequence (P42336 whole entry, canonical isoform): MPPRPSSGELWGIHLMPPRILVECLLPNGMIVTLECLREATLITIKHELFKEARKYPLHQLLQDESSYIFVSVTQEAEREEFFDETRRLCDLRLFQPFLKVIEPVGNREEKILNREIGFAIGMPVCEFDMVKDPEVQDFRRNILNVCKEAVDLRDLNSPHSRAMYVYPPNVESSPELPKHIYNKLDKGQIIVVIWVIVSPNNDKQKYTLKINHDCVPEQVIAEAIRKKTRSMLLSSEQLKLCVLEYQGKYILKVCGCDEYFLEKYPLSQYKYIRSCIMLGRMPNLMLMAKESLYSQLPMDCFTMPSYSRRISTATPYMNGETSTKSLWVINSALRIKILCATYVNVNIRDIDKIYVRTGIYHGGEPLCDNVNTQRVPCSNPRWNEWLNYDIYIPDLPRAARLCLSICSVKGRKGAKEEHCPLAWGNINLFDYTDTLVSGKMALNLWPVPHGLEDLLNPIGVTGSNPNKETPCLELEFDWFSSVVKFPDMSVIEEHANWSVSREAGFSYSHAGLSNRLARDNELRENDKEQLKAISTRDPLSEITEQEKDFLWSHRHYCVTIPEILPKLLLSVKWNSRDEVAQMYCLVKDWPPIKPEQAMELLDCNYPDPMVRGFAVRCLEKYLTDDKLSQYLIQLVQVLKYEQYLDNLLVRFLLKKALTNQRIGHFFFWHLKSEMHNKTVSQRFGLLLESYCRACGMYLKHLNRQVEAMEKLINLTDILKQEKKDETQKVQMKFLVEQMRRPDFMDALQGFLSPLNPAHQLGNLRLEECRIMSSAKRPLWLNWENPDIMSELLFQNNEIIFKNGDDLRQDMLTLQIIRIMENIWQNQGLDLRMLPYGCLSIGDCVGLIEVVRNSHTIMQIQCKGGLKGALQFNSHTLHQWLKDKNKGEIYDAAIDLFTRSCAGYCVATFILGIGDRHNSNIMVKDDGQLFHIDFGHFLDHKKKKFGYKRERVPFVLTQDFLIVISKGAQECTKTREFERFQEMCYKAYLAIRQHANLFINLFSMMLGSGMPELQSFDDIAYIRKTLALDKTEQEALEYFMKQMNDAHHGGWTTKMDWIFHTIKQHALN
Procedure, shortened: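 Kinase-Glo luminescent assay with 10 nM PI3Kα protein and lipid substrate prepared in 3% octyl-glucoside. The reaction was started by adding ATP in reaction buffer and ran 60 min. It was stopped with Kinase-Glo buffer, then luminescence was read.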

[3] = Cytotoxicity against human H460 cells after 72 hrs by MTT assay; assay type: functional, cell-based; details: NCI-H460, 72 h
Procedure, shortened: (§1)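 MTT assay on H460 and PC-3 cells grown in MEM with 10% FBS. MTT was added at […] and incubated with the cells for 4 h at 37 °C. Formazan was dissolved in DMSO and absorbance read at 492 nm against a 630 nm reference. Each compound was tested three times per cell line; IC50 values are averages of two determinations.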

[4] = biological target: T2, Phosphatidylinositol 4,5-bisphosphate 3-kinase catalytic subunit alpha isoform; test: Inhibition of PI3K-alpha kinase (unknown origin) using L-alpha-phosphatidylinositol as substrate after 60 mins by luminescence assay
[5] = Cytotoxicity against human PC3 cells after 72 hrs by MTT assay; assay type: functional, cell-based; details: PC-3, 72 h; procedure, shortened: as §1
[6] = biological target: T1, Serine/threonine-protein kinase mTOR; test: Ratio of (E)-4-((2-(4,6-dimorpholino-1,3,5-triazin-2-yl)hydrazono)methyl)-2,6-dimethoxyphenol IC50 to compound IC50 for mTOR kinase (unknown origin)
[7] = biological target: T2, Phosphatidylinositol 4,5-bisphosphate 3-kinase catalytic subunit alpha isoform; test: Ratio of (E)-4-((2-(4,6-dimorpholino-1,3,5-triazin-2-yl)hydrazono)methyl)-2,6-dimethoxyphenol IC50 to compound IC50 for PI3K-alpha kinase (unknown origin)
PC-3 = test: Ratio of (E)-4-((2-(4,6-dimorpholino-1,3,5-triazin-2-yl)hydrazono)methyl)-2,6-dimethoxyphenol IC50 to compound IC50 for human PC3 cells; assay type: functional
[8] = Ratio of (E)-4-((2-(4,6-dimorpholino-1,3,5-triazin-2-yl)hydrazono)methyl)-2,6-dimethoxyphenol IC50 to compound IC50 for human H460 cells; assay type: functional

SMILES | IC50 [1] [nM] | inhibition [2] [%] | IC50 [4] [nM] | Ratio IC50 [6] | Ratio IC50 [7] | IC50 [3] [nM] | IC50 [5] [nM] | Ratio IC50 (PC-3) | Ratio IC50 [8]
O=c1c(/C=N/Nc2nc(N3CCOCC3)c3ccsc3n2)coc2ccc([N+](=O)[O-])cc12 | 920 | 91.2 | 1530 |  |  | 3240 | 1420 |  | 
COc1cc(/C=N/Nc2nc(N3CCOCC3)nc(N3CCOCC3)n2)cc(OC)c1O |  |  | > 10000 |  |  |  |  |  | 
O=C(O)c1ccc2occ(/C=N/Nc3nc(N4CCOCC4)c4sccc4n3)c(=O)c2c1 | 3310 | 95 | 1810 |  |  |  | 6260 |  | 
O=C(O)c1ccc2occ(/C=N/Nc3nc(N4CCOCC4)c4ccsc4n3)c(=O)c2c1 | 160 | 90.6 | 2350 | 8.6 | > 5 | 1200 | 850 | 19.1 | 7.9

Further lines, with some results ahead:

IC50 [1] [nM] | inhibition [2] [%] | IC50 [4] [nM] | Ratio IC50 [6] | Ratio IC50 [7] | SMILES | IC50 [3] [nM] | IC50 [5] [nM] | Ratio IC50 (PC-3) | Ratio IC50 [8]
16600 |  |  |  |  | N#Cc1cccc(Cn2cc(/C=N/Nc3nc(N4CCOCC4)nc(N4CCOCC4)n3)c3ccccc32)c1 |  |  |  | 
> 30000 |  |  |  |  | Fc1cccc(Cn2cc(/C=N/Nc3nc(N4CCOCC4)c4sccc4n3)c3ccccc32)c1 |  |  |  | 
4620 | 58.8 | > 10000 |  |  | O=c1c(/C=N/Nc2nc(N3CCOCC3)c3sccc3n2)coc2ccc([N+](=O)[O-])cc12 |  | 6900 |  | 
